Where no end group is shown, it is not given here. [ ]: non-standard residue; d: D form. The star is where a group is joined. FITC = O=C1OC2(c3ccc(O)cc3Oc3cc(O)ccc32)c2ccc(NC(=S)*)cc21; pY = N[C@@H](Cc1ccc(OP(=O)(O)O)cc1)C(=O)O
Legend:
Csk^AS [1] = assay: Reconstituted cellular system for Lck activation; format: cell-based; conditions: HEK 293 cells with CD45, Csk^AS, 3-IB-PP1 5 μM, 1 min, 37 °C, immunoblot
Csk^AS [2] = conditions: analog-sensitive allele of Csk; ref Schoenborn et al., 2011; cited from earlier work
J.Lck cells = assay: Intracellular calcium measurement by flow cytometry; format: cell-based, human; conditions: J.Lck cells expressing Lck Y192E/A variants; Indo-1 AM, 37 °C, flow cytometry (Figure S2)
tyrosine phosphatases = assay: Total protein phosphotyrosine immunoblot after pervanadate treatment; format: cell-based, human; conditions: J.Lck cells, Lck Y192E/A variants; pervanadate 100 μM; immunoblot (Figure S2B)
Summary of the method: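 Jurkat-derived cells grown in RPMI with 10% FBS and 2 mM glutamine at 37 °C, 5% CO2. Lck-reconstituted lines checked by immunoblot and sequencing. Cells rinsed in RPMI, resuspended at 5 × 10^6 cells/mL and rested 15 min at 37 °C, then left unstimulated or given pervanadate (100 μM). Lysis in 1% NP-40 (final) with […], NaF, EDTA, PMSF, protease inhibitors and PP2 (25 μM). Immunoblot read-out.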

[3] = target: GST Lck SH2 protein (human Lck SH2 domain, residues 123-227, WT) (human, UniProt P06239 123-227); assay: fluorescence polarisation
GST Lck SH2 protein (human Lck SH2 domain, residues 123-227, WT), sequence (P06239 123-227): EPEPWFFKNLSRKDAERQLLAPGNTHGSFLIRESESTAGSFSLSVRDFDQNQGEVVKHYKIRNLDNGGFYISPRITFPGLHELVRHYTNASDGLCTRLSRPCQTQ

[4] = target: GST Lck SH2 Y192E (human Lck SH2 domain, residues 123-227) (human, UniProt P06239 123-227, Y192E); assay: fluorescence polarisation
GST Lck SH2 Y192E (human Lck SH2 domain, residues 123-227), sequence (P06239 123-227 Y192E): as the sequence (P06239 123-227) above, with Y70E counted along it

CC(C)(C)n1nc(Cc2cccc(I)c2)c2c(N)ncnc21 [3-IB-PP1]
CD8/ζ-chain phosphorylation upon Csk^AS inhibition (Csk^AS [1]; N=3, Lck Y192E/A variants): only a minimal increase | C-terminal tail (Y505) phosphorylation upon Csk^AS inhibition (Csk^AS [1]; CD8/ζ, N=3, Lck Y192F): the Y192F mutant is dephosphorylated by CD45 | inhibition of Csk^AS (Csk^AS [2]): inhibited

C[C@H](CCC(=O)O)C[C@H](C)C[C@H](C)C(=O)/C=C(\O)[C@H](C)C[C@H](C)C/C=C/[C@@H](C)[C@@H](O)[C@@H](C)[C@@H](O)C[C@@H]1CC[C@@](C)([C@H]2CC[C@@](C)([C@@H](C)O)O2)O1 [ionomycin]
calcium response to ionomycin (J.Lck cells): responded robustly

pervanadate
Lck autophosphorylation upon pervanadate treatment (tyrosine phosphatases): robust autophosphorylation

{FITC}-TEGQ[pY]QPQP [FITC-TEGQ[pY]QPQP, phosphopeptide of the Lck C-terminal tail]
binding result [3]: binds | binding result [4]: binds

Reference: PMC5558854 (Molecular cell, 2017)
